Data on 37 sequences can be found in the array DNA melting data of Ke et al. (doi:10.1101/2024.01.08.574731).

Data set [1] in a line: folding enthalpy; higher = less favourable; fluorescence melt of hairpins on a sequencing array, two-state fit. Particulars: sodium 0.088 M. The method in brief:
(§1)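 Two-state fits, bootstrapped, provided melting temperature and folding enthalpy from Cy3 fluorescence normalised to pre-quench Cy3 and to control constructs. Library hairpins with annealed Cy3 and quencher oligos were imaged on a sequenced MiSeq flow cell in 50 mM Na-HEPES pH 8.0, 25 mM NaCl, at 2.5 °C intervals up to 60 °C. Four replicates were combined with inverse-variance weighting. A 9.35 °C upward shift was applied to fitted temperatures to match UV melts.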

Data set [2] can be described thus: melting temperature; fluorescence melt of hairpins on a sequencing array, two-state fit, raised by 9.35 °C to match UV melts. Particulars: sodium 0.088 M. In a few lines:
as §1

On to GGGTTTCGAAAGAATCCC (((.(((....))).))), for which the folding enthalpy in data set [1] is -36.6 kcal/mol. The Tm in data set [2] came out at 50.1 °C.
Take GGGTTTGAAAAAACCC ((((((....)))))): the folding enthalpy in data set [1] was -40 kcal/mol. Moreover, the Tm in data set [2] worked out at 58.4 °C.
For GGGTTTGGAAACAAACTC (.(((((....))))).), in data set [1], the folding enthalpy is -29.8 kcal/mol. Moreover, the Tm in data set [2] came to 46.6 °C.
GGTAAAGAAATTTACC ((((((....)))))): the folding enthalpy in data set [1] is -26 kcal/mol. The Tm in data set [2] was determined as 40.1 °C.
As for GGTAAAGGAAACTTTGCC ((.((((....)))).)), the folding enthalpy in data set [1] is -28.6 kcal/mol. Besides, the Tm in data set [2] was 42.6 °C.
On to GGTAACCCGAAAGGGACC (((..(((....)))))), for which the folding enthalpy in data set [1] is -14.9 kcal/mol. For the same sequence, the Tm in data set [2] came out at 36.5 °C.
On to GGTAACCGAAAGGTCACC (((.(((....))).))), for which the folding enthalpy in data set [1] is -25 kcal/mol. In addition, the Tm in data set [2] came out at 48.2 °C.
In the same order, the values of GGTAACGAAAGTTAACC ((((((....))).))) are -18.2 kcal/mol and 45.3 °C.
The like results for GGTAACGAAAGTTCACC ((((((....))).))) were, in that order, -21.2 kcal/mol and 38.3 °C.
In the same order, the values of GGTAACGAAAGTTTAACC ((((((....)))..))) are -15.7 kcal/mol and 33.8 °C.
On to GGTAACGGAAACGTTACC (((((((....))))))), for which the folding enthalpy in data set [1] is -45.6 kcal/mol. In data set [2], the Tm was 63.2 °C.
The like results for GGTAAGCCGAAAGGCACC (((..(((....)))))) were, in that order, -15.4 kcal/mol and 42 °C.
In the same order, the values of GGTAATCGAAAGATCACC (((.(((....))).))) are -25.6 kcal/mol and 39.2 °C.
For GGTACACGAAAGTGCACC (((.(((....))).))), the folding enthalpy in data set [1] is -33.9 kcal/mol. Further, the Tm in data set [2] turned out to be 52.3 °C.
Take GGTACAGGAAACTGTGCC ((.((((....)))).)): the folding enthalpy in data set [1] is -31.8 kcal/mol. Moreover, in data set [2], the Tm came out at 52.6 °C.
Take GGTACATCGAAAGATACC (((..(((....)))))): in data set [1], the folding enthalpy is -11.5 kcal/mol. Moreover, the Tm in data set [2] came to 29.7 °C.
Take GGTACCCGAAAGGGCACC (((.(((....))).))): the folding enthalpy in data set [1] was -32.3 kcal/mol. Besides, the Tm in data set [2] turned out to be 55.6 °C.
As for GGTACCGAAAGGTAACC ((((((....))).))), in data set [1], the folding enthalpy was -26.9 kcal/mol. The Tm in data set [2] is 53.4 °C.
For the sequence GGTACCGAAAGGTATACC ((((((....)))..))), the folding enthalpy in data set [1] is -15.3 kcal/mol. In addition, in data set [2], the Tm was 41.4 °C.
In the same order, the values of GGTACCGAAAGGTCAACC ((((((....)))..))) are -15.3 kcal/mol and 34.5 °C.
On to GGTACCGAAAGGTTACC ((((((....))).))), for which the folding enthalpy in data set [1] is -26.4 kcal/mol. Besides, in data set [2], the Tm stood at 50 °C.
GGTACCGAAAGGTTTACC ((((((....)))..))): the folding enthalpy in data set [1] was -13.8 kcal/mol. In addition, the Tm in data set [2] was found to be 37.1 °C.
In the case of GGTACCGGAAACAGTACC (((((.(....).))))), the folding enthalpy in data set [1] is -31.1 kcal/mol. Further, the Tm in data set [2] was found to be 39.9 °C.
In the same order, the values of GGTACCGGAAACGGTGCC ((.((((....)))).)) are -38.3 kcal/mol and 60.6 °C.
The like results for GGTACGCGAAAGCGACC (((.(((....)))))) were, in that order, -14.9 kcal/mol and 54.8 °C.
For the sequence GGTACGGGAAACCACACC (((..((....))..))), the folding enthalpy in data set [1] is -16.2 kcal/mol. The Tm in data set [2] worked out at 33 °C.
Take GGTACGGGAAACCGTGCC ((.((((....)))).)): in data set [1], the folding enthalpy is -40.9 kcal/mol. In addition, the Tm in data set [2] was determined as 59.7 °C.
In the same order, the values of GGTACGGGAAACCGTGTC (..((((....))))..) are -14.1 kcal/mol and 35.3 °C.
The like results for GGTACTCGAAAGAGCACC (((.(((....))).))) were, in that order, -34.8 kcal/mol and 50.5 °C.
Take GGTACTCGAAAGAGGACC (((.(((....))).))): the folding enthalpy in data set [1] was -42.7 kcal/mol. The Tm in data set [2] turned out to be 61.5 °C.
As for GGTACTGAAAAGTACC ((((((....)))))), the folding enthalpy in data set [1] was -39.5 kcal/mol. Further, the Tm in data set [2] amounted to 57.4 °C.
Turning to GGTAGAACGAAAGTTACC (((..(((....)))))), the folding enthalpy in data set [1] was -17 kcal/mol. In data set [2], the Tm amounted to 35 °C.
The like results for GGTAGAGGAAACCCTACC (((((.(....).))))) were, in that order, -33.4 kcal/mol and 38.2 °C.
The like results for GGTAGAGGAAACTCTATC (.(((((....))))).) were, in that order, -26.9 kcal/mol and 37.1 °C.
The like results for GGTAGAGGAAACTTTACC ((((.((....)).)))) were, in that order, -24.9 kcal/mol and 34 °C.
As for GGTAGCCGAAAGGCGACC (((.(((....))).))), in data set [1], the folding enthalpy is -24.5 kcal/mol. The Tm in data set [2] was 66.9 °C.
The like results for GGTAGCGAAAGCTAACC ((((((....))).))) were, in that order, -18.7 kcal/mol and 53.8 °C.
